Laboratory results published in the M2OR odorant receptor database.

Columns and labels:
Settings in all cases: stereoisomer not certain
[1] = target: T1, OR10A3 (Homo sapiens) (UniProt P58181)
T1 sequence (whole entry): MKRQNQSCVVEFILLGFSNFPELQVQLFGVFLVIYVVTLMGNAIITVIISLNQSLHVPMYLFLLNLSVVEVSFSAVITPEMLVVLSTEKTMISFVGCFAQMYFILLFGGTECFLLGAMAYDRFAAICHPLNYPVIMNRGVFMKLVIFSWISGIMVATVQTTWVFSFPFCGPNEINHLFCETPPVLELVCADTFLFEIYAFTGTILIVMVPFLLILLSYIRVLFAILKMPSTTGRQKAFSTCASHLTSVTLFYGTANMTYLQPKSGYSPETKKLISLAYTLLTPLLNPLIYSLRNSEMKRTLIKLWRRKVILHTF
Summary of the method: (§1)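 Transient luciferase assays in mammalian cell lines were common, though methods varied by source. The values come from published papers and their supplementary material, with extra details from the original authors when needed. Responsive refers to a measured signal the original authors judged statistically different from baseline, and non-responsive (inactive) to the remainder.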

[2] = target: T2, OR10A4 (Homo sapiens) (UniProt Q9H209)
T2 sequence (whole entry): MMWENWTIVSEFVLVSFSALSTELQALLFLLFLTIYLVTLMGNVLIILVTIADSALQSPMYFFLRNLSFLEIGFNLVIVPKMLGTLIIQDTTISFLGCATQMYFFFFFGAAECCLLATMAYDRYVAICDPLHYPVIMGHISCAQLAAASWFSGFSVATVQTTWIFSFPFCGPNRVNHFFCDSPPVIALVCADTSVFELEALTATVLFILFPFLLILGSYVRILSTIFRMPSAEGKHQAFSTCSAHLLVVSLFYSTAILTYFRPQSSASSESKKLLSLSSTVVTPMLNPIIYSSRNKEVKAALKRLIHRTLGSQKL
Summary of the method: as §1

[3] = target: T3, OR10A5 (Homo sapiens) (UniProt Q9H207)
T3 sequence (whole entry): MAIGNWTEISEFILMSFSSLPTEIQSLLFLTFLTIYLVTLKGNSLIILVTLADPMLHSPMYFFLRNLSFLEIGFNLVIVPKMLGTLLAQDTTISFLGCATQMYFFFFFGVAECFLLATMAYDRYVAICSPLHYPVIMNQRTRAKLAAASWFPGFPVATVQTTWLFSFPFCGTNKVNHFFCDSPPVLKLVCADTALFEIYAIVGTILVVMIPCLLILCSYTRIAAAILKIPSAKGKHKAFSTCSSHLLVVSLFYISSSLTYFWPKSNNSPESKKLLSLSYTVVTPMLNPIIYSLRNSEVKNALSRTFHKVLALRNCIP
Summary of the method: as §1

[4] = target: T4, OR10A6 (Homo sapiens) (UniProt Q8NH74)
T4 sequence (whole entry): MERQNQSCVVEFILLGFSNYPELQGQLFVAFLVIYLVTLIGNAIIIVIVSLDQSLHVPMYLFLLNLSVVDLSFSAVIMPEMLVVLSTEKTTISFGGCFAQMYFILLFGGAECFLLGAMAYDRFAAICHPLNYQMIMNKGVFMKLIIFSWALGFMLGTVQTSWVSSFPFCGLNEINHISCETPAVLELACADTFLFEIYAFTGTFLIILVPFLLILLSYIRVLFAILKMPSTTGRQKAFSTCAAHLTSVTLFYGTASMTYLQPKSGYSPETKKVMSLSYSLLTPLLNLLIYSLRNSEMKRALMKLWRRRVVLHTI
Summary of the method: as §1

[5] = target: T5, OR10A7 (Homo sapiens) (UniProt Q8NGE5)
T5 sequence (whole entry): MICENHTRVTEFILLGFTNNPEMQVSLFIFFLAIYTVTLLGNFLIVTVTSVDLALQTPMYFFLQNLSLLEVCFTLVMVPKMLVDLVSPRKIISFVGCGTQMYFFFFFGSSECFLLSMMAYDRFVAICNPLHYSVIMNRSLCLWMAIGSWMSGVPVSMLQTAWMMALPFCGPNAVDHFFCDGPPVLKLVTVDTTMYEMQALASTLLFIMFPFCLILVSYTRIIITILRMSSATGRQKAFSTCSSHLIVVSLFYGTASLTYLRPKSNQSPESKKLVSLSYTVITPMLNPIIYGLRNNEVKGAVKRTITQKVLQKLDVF
Summary of the method: as §1

[6] = target: T6, OR10AD1 (Homo sapiens) (UniProt Q8NGE0)
T6 sequence (whole entry): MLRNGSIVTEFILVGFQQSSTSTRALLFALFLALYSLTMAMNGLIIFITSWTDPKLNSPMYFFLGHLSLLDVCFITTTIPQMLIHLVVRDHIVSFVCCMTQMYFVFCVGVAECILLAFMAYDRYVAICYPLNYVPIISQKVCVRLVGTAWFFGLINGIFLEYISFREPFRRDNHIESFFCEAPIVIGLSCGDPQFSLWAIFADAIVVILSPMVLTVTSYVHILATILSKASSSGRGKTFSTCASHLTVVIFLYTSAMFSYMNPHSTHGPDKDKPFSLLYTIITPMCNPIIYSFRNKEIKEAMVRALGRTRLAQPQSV
Summary of the method: as §1

[7] = target: T7, OR10AG1 (Homo sapiens) (UniProt Q8NH19)
T7 sequence (whole entry): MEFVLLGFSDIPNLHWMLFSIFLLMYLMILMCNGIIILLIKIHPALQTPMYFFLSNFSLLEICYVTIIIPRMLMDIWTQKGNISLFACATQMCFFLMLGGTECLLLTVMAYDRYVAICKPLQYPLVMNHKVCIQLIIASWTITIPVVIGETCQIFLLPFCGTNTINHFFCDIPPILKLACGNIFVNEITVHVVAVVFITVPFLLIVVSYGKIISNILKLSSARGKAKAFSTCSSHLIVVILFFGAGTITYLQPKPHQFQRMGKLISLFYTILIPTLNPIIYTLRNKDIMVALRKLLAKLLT
Summary of the method: as §1

[8] = target: T8, OR10C1 (Homo sapiens) (UniProt Q96KK4)
T8 sequence (whole entry): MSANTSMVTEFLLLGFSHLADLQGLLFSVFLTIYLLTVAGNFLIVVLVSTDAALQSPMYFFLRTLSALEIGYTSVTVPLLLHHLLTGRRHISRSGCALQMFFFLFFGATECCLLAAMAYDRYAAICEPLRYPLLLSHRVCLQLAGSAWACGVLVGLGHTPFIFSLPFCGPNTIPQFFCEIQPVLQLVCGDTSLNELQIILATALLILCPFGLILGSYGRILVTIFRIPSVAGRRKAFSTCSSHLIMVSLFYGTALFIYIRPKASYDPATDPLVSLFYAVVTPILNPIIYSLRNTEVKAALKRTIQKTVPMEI
Summary of the method: as §1

[9] = target: T9, OR10D3 (Homo sapiens) (UniProt Q8NH80)
T9 sequence (whole entry): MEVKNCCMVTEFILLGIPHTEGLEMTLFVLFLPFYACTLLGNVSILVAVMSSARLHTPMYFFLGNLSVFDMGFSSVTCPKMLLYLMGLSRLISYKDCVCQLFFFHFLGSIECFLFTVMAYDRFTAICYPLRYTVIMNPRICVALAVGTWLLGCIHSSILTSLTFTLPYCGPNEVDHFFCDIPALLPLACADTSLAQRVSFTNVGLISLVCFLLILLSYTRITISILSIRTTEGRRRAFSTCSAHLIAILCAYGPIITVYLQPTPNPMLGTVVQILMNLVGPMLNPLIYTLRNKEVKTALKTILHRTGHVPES
Summary of the method: as §1

Measured: odorant receptor agonist call;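 further: active if original authors judged signal statistically different from baseline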

CC1=NC(C)C(C)S1 (centres undefined)
inactive: [1] | [2] | [3] | [4] | [5] | [6] | [7] | [8] | [9]
